Drawing on ChEMBL document CHEMBL1145100, “Structure-activity relationship of imidazo[1,2-a]pyridines as ligands for detecting beta-amyloid plaques in the brain” (J Med Chem, 2003), this text covers Ki for two compounds.

By Ki is commonly meant a dissociation constant, usually derived from enzyme kinetics or from competition with a known ligand. A low value points to higher affinity.

Some results are limits rather than exact numbers.

In this test the target is Amyloid-beta precursor protein (Homo sapiens, UniProt P05067). Put plainly: Inhibition constant against [125I]-7 (TZDM) binding to Amyloid beta 1-40 aggregates. Summed up: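 Abeta40 peptide aggregated at 0.5 mg/mL in pH 7.4 buffer (10 mM sodium phosphate, 1 mM EDTA), 37 °C for 36-42 h with shaking. Competition in 1 mL of 40% EtOH: fibrils 10-50 nM final, radiotracer 0.05 nM, inhibitors 10^-5 to 10^-10 M. Nonspecific binding with 2 µM thioflavin-T. Incubated 3 h at room temperature, then GF/B filtration with 10% ethanol washes and gamma counting. Ki from nonlinear regression.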
Chain of Amyloid-beta precursor protein (P05067 whole entry): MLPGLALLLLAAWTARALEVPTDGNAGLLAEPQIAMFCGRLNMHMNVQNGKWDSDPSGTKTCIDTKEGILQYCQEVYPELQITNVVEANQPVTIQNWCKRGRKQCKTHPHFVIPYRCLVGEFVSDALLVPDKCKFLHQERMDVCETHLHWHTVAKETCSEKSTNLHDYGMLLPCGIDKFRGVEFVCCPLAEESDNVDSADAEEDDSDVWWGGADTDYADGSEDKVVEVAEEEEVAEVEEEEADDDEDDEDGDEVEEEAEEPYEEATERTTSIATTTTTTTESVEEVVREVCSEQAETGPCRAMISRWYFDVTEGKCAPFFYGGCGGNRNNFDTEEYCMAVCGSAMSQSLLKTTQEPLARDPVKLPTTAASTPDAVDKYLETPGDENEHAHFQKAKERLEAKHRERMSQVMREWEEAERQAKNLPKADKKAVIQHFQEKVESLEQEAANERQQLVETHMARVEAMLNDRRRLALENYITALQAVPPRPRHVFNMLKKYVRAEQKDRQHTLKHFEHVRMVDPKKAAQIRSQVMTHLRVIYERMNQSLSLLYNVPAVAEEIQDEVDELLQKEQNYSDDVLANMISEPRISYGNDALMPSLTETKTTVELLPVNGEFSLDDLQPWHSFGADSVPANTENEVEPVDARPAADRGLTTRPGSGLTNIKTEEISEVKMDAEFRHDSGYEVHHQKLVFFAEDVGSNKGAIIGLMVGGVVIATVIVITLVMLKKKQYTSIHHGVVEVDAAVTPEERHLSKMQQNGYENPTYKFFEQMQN

`CN(C)c1ccc2nc(-c3ccc(Br)cc3)cn2c1`: the affinity corresponds to a Ki of 339 nM.

Take `CN(C)c1ccc(-c2nc3ccc(I)cn3c2I)cc1`: the Ki was more than 2000 nM.
